For orientation: IC50 means the concentration that gives 50% inhibition.

From ChEMBL document CHEMBL3351972, “Indole-3-ethylsulfamoylphenylacrylamides: potent histone deacetylase inhibitors with anti-inflammatory activity” (Eur J Med Chem, 2014) come the findings set out here.

The target of one data set is Histone deacetylase. Description: Inhibition of HDAC in human HeLa cells nuclear extracts incubated for 30 mins by fluorescent assay. It counts as cell-free.
Data set [1] relates to RAW264.7. Description: Anti-inflammatory activity in LPS-stimulated mouse RAW264.7 cells assessed as suppression of nitric oxide production pre-incubated for 1 hr before LPS stimulation for 24 hrs by Griess reagent based assay. It counts as functional, cell-based. The gist of the method:
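Nitrite concentration was quantified against a standard dilution series of sodium nitrite.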

The test system of data set [2] is RAW264.7. Description: Anti-inflammatory activity in LPS-stimulated mouse RAW264.7 cells assessed as suppression of TNFalpha production pre-incubated for 1 hr before LPS stimulation for 24 hrs by ELISA method. It counts as functional, cell-based. The procedure, abridged:
(§1)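 IL-6 and TNF-α were measured by ELISA. RAW 264.7 cells (1 × 10⁶) were plated and pretreated with or without compound for 1 h, then stimulated with LPS (25 ng/mL) for 24 h at 37 °C.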
A general note: An ELISA detects its analyte on a solid surface through an enzyme-linked reagent.

The test system of data set [3] is RAW264.7. Description: Anti-inflammatory activity in LPS-stimulated mouse RAW264.7 cells assessed as suppression of IL6 production pre-incubated for 1 hr before LPS stimulation for 24 hrs by ELISA method. It counts as functional, cell-based. The procedure, abridged:
as §1

Data set [4] has as its system RAW264.7. Description: Anti-inflammatory activity in LPS-stimulated mouse RAW264.7 cells assessed as suppression of PGE2 production pre-incubated for 1 hr before LPS stimulation for 24 hrs by enzyme immunoassay method. It counts as functional, cell-based. The gist of the method:
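RAW 264.7 cells (1 × 10⁶) were treated with or without compound for 1 h, then stimulated with LPS (25 ng/mL) for 24 h at 37 °C. PGE₂ in culture supernatants was measured by EIA kit.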

Data set [5] is described as follows: Retention time of the compound by HPLC method. It counts as physicochemical.
For data set [6], the system named is RAW264.7. As to the kind of experiment: Toxicity against mouse RAW264.7 cells assessed as reduction in cell viability at 0.01 to 1 uM incubated for 24 hrs by MTT assay. It counts as cell-based. The following applies: raw264.7, 24 h. The procedure, abridged:
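Macrophages were exposed to compound at 0.01–1 for 24 h. Viability was then assessed by MTT assay.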
(In general: Formazan colour is commonly taken as a measure of viable cells.)

For data set [7], the system named is RAW264.7. As to the kind of experiment: Anti-inflammatory activity in LPS-stimulated mouse RAW264.7 cells assessed as suppression of iNOS protein expression at 0.01 to 1 uM pre-incubated for 30 mins before LPS stimulation for 24 hrs by Western blotting method. It counts as functional, cell-based. The gist of the method:
(§2)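 RAW 264.7 cells (1 × 10⁶/well) were pretreated with compound at 0.01–1 for 30 min, then stimulated with LPS (25 ng/mL) for 24 h. Whole-cell extracts were cleared at 17,000 g for 30 min at 4 °C, and protein was measured by Bradford. Blots were blocked in 5% milk/TBST, probed with primary antibody overnight at 4 °C, then HRP secondary (1:1000) 1 h RT. Data are mean ± SEM of three replicates, compared with the LPS-only group.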
On the technique in general: Immunoblotting shows a protein as a band on a membrane.

Data set [8] relates to RAW264.7. As to the kind of experiment: Anti-inflammatory activity in LPS-stimulated mouse RAW264.7 cells assessed as suppression of COX2 protein expression at 0.01 to 1 uM pre-incubated for 30 mins before LPS stimulation for 24 hrs by Western blotting method. It counts as functional, cell-based. The procedure, abridged: as §2
Data set [9] deals with Transcription factor p65 (Mus musculus) (UniProt Q04207). Description: Inhibition of p65 phosphorylation in LPS-stimulated mouse RAW264.7 cells at 0.01 to 1 uM pre-incubated for 30 mins before LPS stimulation for 24 hrs by Western blotting method. It counts as cell-based. The gist of the method: as §2
Sequence of Transcription factor p65 (Mus musculus) (Q04207 whole entry): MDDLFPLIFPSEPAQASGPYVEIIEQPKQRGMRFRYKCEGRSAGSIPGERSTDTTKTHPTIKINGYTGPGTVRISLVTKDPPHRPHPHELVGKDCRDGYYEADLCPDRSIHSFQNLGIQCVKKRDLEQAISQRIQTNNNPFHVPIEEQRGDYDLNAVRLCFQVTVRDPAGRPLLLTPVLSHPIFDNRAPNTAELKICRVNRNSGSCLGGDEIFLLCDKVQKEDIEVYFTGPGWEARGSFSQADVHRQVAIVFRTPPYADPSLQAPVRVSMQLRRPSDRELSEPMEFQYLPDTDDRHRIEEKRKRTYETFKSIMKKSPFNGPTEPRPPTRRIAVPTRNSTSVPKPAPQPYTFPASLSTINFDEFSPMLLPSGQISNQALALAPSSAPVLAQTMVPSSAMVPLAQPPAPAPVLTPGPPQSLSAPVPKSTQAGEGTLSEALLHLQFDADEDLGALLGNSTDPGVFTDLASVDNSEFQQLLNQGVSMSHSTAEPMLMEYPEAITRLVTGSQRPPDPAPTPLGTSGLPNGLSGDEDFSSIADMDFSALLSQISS
The subject of data set [10] is Rattus norvegicus. As to the kind of experiment: Anti-inflammatory activity in Wistar rat model of carrageenan-induced edema assessed as reduction in right hind paw thickness at 20 mg/kg, po dosed 1 hour before carrageenan injection measured 3 hrs post carrageenan challenge by digital plethysmometry. It counts as functional, organism-based. On the set-up: dose 20 mg/kg. The procedure, abridged:
(§3)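 Male Wistar rats (7 weeks) were randomised into eight groups. They were dosed orally 1 h before carrageenan: vehicle (1% carboxymethyl cellulose + 0.5% Tween 80), test suspensions at 20 mg/kg, or indomethacin as positive control at 1 mg/kg. Carrageenan (0.5% w/v in saline) was injected intradermally into the base of the right hind paw. Paw change was read at 3 h by digital caliper and plethysmometer.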

Data set [11] deals with RAW264.7. Description: Inhibition of HDAC in mouse RAW264.7 cells assessed as increase in histone H3 acetylation at > 0.1 uM incubated for 24 hrs by Western blotting method.
Data set [12] deals with Rattus norvegicus. As to the kind of experiment: Anti-inflammatory activity in Wistar rat model of carrageenan-induced edema assessed as reduction in right hind paw thickness at 1 mg/kg, po dosed 1 hour before carrageenan injection measured 3 hrs post carrageenan challenge by digital plethysmometry. It counts as functional, organism-based. On the set-up: dose 1 mg/kg. The procedure, abridged:
as §3

Activity calls are given as the source filed them. No cut-off for these calls is given here.

With `Cn1cc(CCNS(=O)(=O)c2ccc(/C=C/C(=O)NO)cc2)c2ccccc21`, the half-maximal inhibitory concentration (IC50) at Histone deacetylase was 5.7 nM; with RAW264.7 [1], 290 nM; with RAW264.7 [2], 620 nM; with RAW264.7 [3], 32 nM; in the data set with RAW264.7 [4] it was 1500 nM. Besides, the Retention_time in [5] was 24.21 min.

With `Cc1[nH]c2ccccc2c1CCN(C)S(=O)(=O)c1ccc(/C=C/C(=O)NO)cc1`, the 50% inhibitory concentration (IC50) is 47.4 nM on Histone deacetylase; 1000 nM with RAW264.7 [1]; greater than 10000 nM in the data set with RAW264.7 [2]; 5.5 nM in the data set with RAW264.7 [3]; 2900 nM in the data set on RAW264.7 [4]. Further, the Retention_time in data set [5] is reported as 25.51 min.

For `CCn1c(C)c(CCNS(=O)(=O)c2ccc(/C=C/C(=O)NO)cc2)c2ccccc21`, the Activity entry with RAW264.7 [6] is recorded as “Non-toxic”. The inhibition result with RAW264.7 [7], in the data set with RAW264.7 [8], in the data set with Rattus norvegicus [10] and in the data set with RAW264.7 [11] was “Active” in each case. Besides, the inhibition result in [9] was “Dose-dependent effect”. The half-inhibitory concentration (IC50) worked out at 3.4 nM against Histone deacetylase; 260 nM in the data set with RAW264.7 [1]; 730 nM with RAW264.7 [2]; 21 nM in the data set with RAW264.7 [3]; 270 nM in the data set on RAW264.7 [4]. Besides, the Retention_time in data set [5] was determined as 27.93 min.

With `O=C(/C=C/c1ccc(S(=O)(=O)N2CCc3c([nH]c4ccccc34)C2)cc1)NO`, the half-maximal inhibitory concentration (IC50) against Histone deacetylase is 43.9 nM; in the data set on RAW264.7 [1], 3700 nM; with RAW264.7 [2] it was greater than 10000 nM; in the data set on RAW264.7 [3], 31 nM; in the data set on RAW264.7 [4], 7200 nM. In data set [5], this compound showed a Retention_time of 25.18 min.

With `CCN(CCc1c(C)[nH]c2ccccc12)S(=O)(=O)c1ccc(/C=C/C(=O)NO)cc1`, the IC50 against Histone deacetylase is 29.6 nM; in the data set on RAW264.7 [1], 1200 nM; with RAW264.7 [2] it was greater than 10000 nM; in the data set with RAW264.7 [3], 5.9 nM; in the data set with RAW264.7 [4] it was 2900 nM. In addition, in data set [5], the Retention_time was 27.17 min.

For `COc1ccc2c(c1)c(CC(=O)O)c(C)n2C(=O)c1ccc(Cl)cc1`, in the data set on Rattus norvegicus [12], the inhibition result was “Active”.

Take `CCN(CC)CCn1c(C)c(CCNS(=O)(=O)c2ccc(/C=C/C(=O)NO)cc2)c2ccccc21`: the half-inhibitory concentration (IC50) on Histone deacetylase came to 7.3 nM; in the data set with RAW264.7 [1], 3100 nM; with RAW264.7 [2], 1500 nM; in the data set with RAW264.7 [3] it was 0.14 nM; with RAW264.7 [4] it was 3100 nM. The Retention_time in [5] amounted to 16.67 min.

For `Cc1[nH]c2ccccc2c1CCNS(=O)(=O)c1ccc(/C=C/C(=O)NO)cc1`, the Activity result in the data set with RAW264.7 [6] is reported as “Non-toxic”. The inhibition entry with RAW264.7 [7], with RAW264.7 [8], in the data set with Rattus norvegicus [10] and in the data set with RAW264.7 [11] was “Active” in each case. The inhibition entry in data set [9] is “Dose-dependent effect”. Besides, the IC50 against Histone deacetylase was 2.8 nM; with RAW264.7 [1] it was 740 nM; with RAW264.7 [2] it was 480 nM; in the data set on RAW264.7 [3], 20 nM; in the data set with RAW264.7 [4] it was 330 nM. In [5], this compound had a Retention_time of 23.3 min.

With `Cc1c(CCNS(=O)(=O)c2ccc(/C=C/C(=O)NO)cc2)c2ccccc2n1C`, the Activity result in the data set on RAW264.7 [6] is given as “Non-toxic”. The inhibition entry in the data set with RAW264.7 [7], in the data set with RAW264.7 [8], with Rattus norvegicus [10] and with RAW264.7 [11] was “Active” in each case. For the same compound, the inhibition result in data set [9] was “Dose-dependent effect”. The IC50 on Histone deacetylase is 3.3 nM; with RAW264.7 [1] it was 300 nM; in the data set on RAW264.7 [2] it was 800 nM; with RAW264.7 [3], 14 nM; in the data set with RAW264.7 [4], 150 nM. The compound also had a Retention_time in [5] of 25.96 min.

As for `Cc1[nH]c2ccccc2c1CCNS(=O)(=O)c1cccc(/C=C/C(=O)NO)c1`, the Activity result with RAW264.7 [6] is recorded as “Non-toxic”. For the same compound, the inhibition entry with RAW264.7 [7], with RAW264.7 [8], in the data set on Rattus norvegicus [10] and with RAW264.7 [11] was “Active” in each case. In addition, the inhibition entry in data set [9] was “Dose-dependent effect”. Also, the IC50 was found to be 7.9 nM on Histone deacetylase; 360 nM in the data set with RAW264.7 [1]; 1500 nM in the data set with RAW264.7 [2]; 13 nM in the data set with RAW264.7 [3]; 320 nM with RAW264.7 [4]. This compound came in with a Retention_time in [5] of 23.3 min.

Consider `Cc1[nH]c2ccccc2c1CCN(C(C)C)S(=O)(=O)c1ccc(/C=C/C(=O)NO)cc1`, for which the concentration for half-maximal inhibition (IC50) against Histone deacetylase is 9.2 nM; with RAW264.7 [1], 1600 nM; in the data set on RAW264.7 [2], greater than 10000 nM; with RAW264.7 [3], 4.5 nM; in the data set on RAW264.7 [4], 7400 nM. The compound further registered a Retention_time in data set [5] of 28.67 min.

For the compound `O=C(/C=C/c1ccc(S(=O)(=O)NCCc2c[nH]c3ccccc23)cc1)NO`, the IC50 against Histone deacetylase came out at 6.6 nM; in the data set with RAW264.7 [1], 740 nM; in the data set on RAW264.7 [2], 1200 nM; with RAW264.7 [3] it was 0.014 nM; in the data set on RAW264.7 [4], 2200 nM. Also, the Retention_time in [5] was found to be 22.17 min.

`Cc1[nH]c2ccccc2c1CCNS(=O)(=O)c1ccc(C(=O)NO)cc1`: the 50% inhibitory concentration (IC50) against Histone deacetylase was 771.8 nM; in the data set with RAW264.7 [1], greater than 10000 nM; in the data set with RAW264.7 [2], greater than 10000 nM; with RAW264.7 [3], 23.9 nM; in the data set on RAW264.7 [4], greater than 10000 nM. In addition, the Retention_time in data set [5] was found to be 21.88 min.

Regarding `O=C(/C=C/c1cccc(S(=O)(=O)Nc2ccccc2)c1)NO` [BELINOSTAT], the IC50 stood at 2200 nM in the data set on RAW264.7 [1], 4700 nM with RAW264.7 [2], 0.059 nM in the data set with RAW264.7 [3] and 8280 nM with RAW264.7 [4].
